“Also recorded” adds a separate entry of the source.

A short description of data set [1]: ABTS radical scavenging assay. Format: biochemical. To be noted: read-out: ABTS IC50; concentration to scavenge 50% of radicals, mean ± SD. Summed up: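 ABTS radical cation generated by reacting ABTS with potassium persulfate, then diluted to an absorbance of about 0.700 at 732 nm. Test compound at several concentrations was mixed with the ABTS⁺ solution and the fall in absorbance recorded. Percent scavenging was calculated against a solvent control, with ascorbic acid as reference antioxidant. Three independent experiments in triplicate, mean ± SD.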

Data set [2] concerns AGS (human gastric adenocarcinoma). Description: SRB cytotoxicity assay, AGS cells. In kind it is cell-based. To be noted: for IC50: Homo sapiens, AGS, 72 h, read-out: IC50 AGS; for Selectivity index (SI) AGS: IC50 in GES-1 / IC50 in AGS. Summed up:
(§1)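 Cells plated at 3 × 10³ per well and left 24 h to attach at 37 °C, 5% CO₂. Test compound at 0–100 µM from ethanol stocks (1% final ethanol) for 72 h. Fixation in TCA (10% final), staining with 0.1% SRB, dye solubilized in 10 mM Tris, A540. Viability relative to 1% ethanol vehicle. IC50 from a four-parameter logistic fit with 95% CI; triplicate, three independent runs, mean ± SD. SI = IC50 in GES-1 divided by IC50 in the cancer line.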
(In general: In SRB staining, fixed cells bind dye roughly in proportion to their protein.)

Data set [3] relates to HT-29 (human colorectal adenocarcinoma). Description: SRB cytotoxicity assay, HT-29 cells. In kind it is cell-based. As to conditions: for IC50: Homo sapiens, HT-29, 72 h, read-out: IC50 HT-29; for Selectivity index (SI) HT-29: IC50 in GES-1 / IC50 in HT-29. In short, it runs like this:
as §1

Data set [4] deals with PC-3 (human prostate cancer). The experiment in a line: SRB cytotoxicity assay, PC-3 cells. To be noted: for IC50: Homo sapiens, PC-3, 72 h, read-out: IC50 PC-3; for Selectivity index (SI) PC-3: IC50 in GES-1 / IC50 in PC-3. In kind it is cell-based. Summed up:
as §1

The nature of another data set: Hemolysis assay. In kind it is cell-based, human. As to conditions: human, washed human red blood cells, Hemolysis (%), 30 min, 37 °C. Summed up:
(§2)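 Donor blood was collected in EDTA. RBCs were pelleted at 500 × g for 10 min, washed three times in PBS and resuspended in PBS. Cells were exposed to test compound at 10–300 µg/mL for 30 min at 37 °C with gentle agitation, then spun at 1000 × g for 5 min; supernatant hemoglobin was read at 540 nm. Deionized water defined 100% and PBS 0% hemolysis. Triplicate, three independent repeats.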

The test system of a further data set is human erythrocytes. Description: Hemolysis assay. As to conditions: for Hemolysis, result in words: 10–300 µg/mL; for Hemolysis (%): 30 min, 37 °C. Format: cell-based. Summed up:
as §2

For data set [5], the system named is mitochondrial membrane permeability of cancer cell line. The experiment in a line: Mitochondrial membrane permeability by flow cytometry. As to conditions: 48 h, Rhodamine 123, flow cytometry. In kind it is cell-based, human. For orientation: In flow cytometry, cells or beads pass a laser one at a time.

The IC50 is the concentration at which inhibition is half-maximal. In the case of `O=C1O[C@H]([C@@H](O)CO)C(O)=C1O` [AA, Ascorbic acid, reference compound], the IC50 in data set [1] amounted to 141 ± 3.5 µM.

Take `CC1(C)C2CC[C@@]1(C)C(=O)/C2=C/c1ccco1` [Compound 4, (1R,3E)-3-[(furan-2-yl)methylidene]-1,7,7-trimethylbicyclo[2.2.1]heptan-2-one]: the IC50 in data set [2] was more than 100 µM. For the same compound, the IC50 in data set [3] is more than 100 µM. Besides, the IC50 in data set [4] is more than 100 µM. Further, the IC50 in data set [1] is 1004 ± 2 µM. Besides, in “Hemolysis assay”, the hemolysis at 30 min, 10 µg/mL stood at 15.7%; the hemolysis at 30 min, 25 µg/mL turned out to be 18.2%; the hemolysis at 30 min, 50 µg/mL came to 20.1%; the hemolysis at 30 min, 100 µg/mL was determined as 31.8%. In addition, in “Hemolysis assay”, the hemolysis at 30 min, 200 µg/mL is 41.5% and the hemolysis at 30 min, 300 µg/mL turned out to be 49.7%. The “Hemolysis, result in words” value in the data set on human erythrocytes was “concentration dependent increase in hemolysis; also recorded: significant hemolysis”.

With `CC1(C)C2CC[C@]1(C)C(=O)/C2=C/c1cccs1` [Compound 5, (1S,3E)-1,7,7-trimethyl-3-[(thiophen-2-yl)methylidene]bicyclo[2.2.1]heptan-2-one], in data set [2], the IC50 was found to be 43.2 ± 0.3 µM and the “Selectivity index (SI) AGS” value came to 4.2. Besides, in data set [3], the IC50 was 87.5 ± 0.5 µM and the “Selectivity index (SI) HT-29” value stood at 2.1. In data set [4], the IC50 was determined as 63.57 ± 0.6 µM and the “Selectivity index (SI) PC-3” value is listed as 3.0. The IC50 in data set [1] was found to be 1301 ± 2.4 µM. The “Effect on mitochondrial membrane potential” value in data set [5] is “loss of the mitochondrial membrane potential”. In the data set “Hemolysis assay”, the hemolysis at 30 min, 10 µg/mL was 0%; the hemolysis at 30 min, 25 µg/mL was found to be 0%; the hemolysis at 30 min, 50 µg/mL stood at 1.1%; the hemolysis at 30 min, 100 µg/mL was 3.11%. Further, in “Hemolysis assay”, the hemolysis at 30 min, 200 µg/mL worked out at 7.4% and the hemolysis at 30 min, 300 µg/mL stood at 13.8%.

Take `O=c1[nH]cc(F)c(=O)[nH]1` [Compound 5-FU, 5-fluorouracil, reference compound]: the IC50 in data set [2] was 56.1 ± 0.5 µM; in data set [3], 2.9 ± 0.7 µM; in data set [4], 16.4 ± 0.6 µM. Further, the “Selectivity index (SI) AGS” value in data set [2] is recorded as 2.5. Further, in data set [3], the “Selectivity index (SI) HT-29” value amounted to 48.3.

For `CC1(C)C2CC[C@@]1(C)C(=O)/C2=C/c1cccs1` [Compound 6, (1R,3E)-1,7,7-trimethyl-3-[(thiophen-2-yl)methylidene]bicyclo[2.2.1]heptan-2-one], in data set [2], the IC50 is more than 100 µM. For the same compound, in data set [3], the IC50 is more than 100 µM. Further, the IC50 in data set [4] is more than 100 µM. In addition, in data set [1], the half-inhibitory concentration (IC50) turned out to be 1082 ± 1.7 µM. Besides, in “Hemolysis assay”, the hemolysis at 30 min, 10 µg/mL came to 6.36%; the hemolysis at 30 min, 25 µg/mL is 7.07%; the hemolysis at 30 min, 50 µg/mL is 16.8%; the hemolysis at 30 min, 100 µg/mL worked out at 21.6%. In the data set “Hemolysis assay”, the hemolysis at 30 min, 200 µg/mL was determined as 26.7% and the hemolysis at 30 min, 300 µg/mL was found to be 29%. The “Hemolysis, result in words” value with human erythrocytes is listed as “concentration dependent increase in hemolysis”.

On to `CC1(C)C2CC[C@]1(C)C(=O)/C2=C/c1ccoc1` [Compound 7, (1S,3E)-3-[(furan-3-yl)methylidene]-1,7,7-trimethylbicyclo[2.2.1]heptan-2-one], for which the IC50 in data set [2] is more than 100 µM. Moreover, the IC50 in data set [3] was more than 100 µM. Also, in data set [4], the IC50 is more than 100 µM. Also, the IC50 in data set [1] was determined as 1046 ± 3.3 µM. Besides, in “Hemolysis assay”, the hemolysis at 30 min, 10 µg/mL was 0%; the hemolysis at 30 min, 25 µg/mL amounted to 0%; the hemolysis at 30 min, 50 µg/mL stood at 0%; the hemolysis at 30 min, 100 µg/mL amounted to 1.81%. For the same compound, in the data set “Hemolysis assay”, the hemolysis at 30 min, 200 µg/mL was 3.12% and the hemolysis at 30 min, 300 µg/mL worked out at 5.97%.

Regarding `CC1(C)C2CC[C@@]1(C)C(=O)/C2=C/c1ccoc1` [Compound 8, (1R,3E)-3-[(furan-3-yl)methylidene]-1,7,7-trimethylbicyclo[2.2.1]heptan-2-one], the half-maximal inhibitory concentration (IC50) in data set [2] was more than 100 µM. Besides, the IC50 in data set [3] is more than 100 µM. Besides, the IC50 in data set [4] is more than 100 µM. The IC50 in data set [1] came out at 1344 ± 3.4 µM. In “Hemolysis assay”, the hemolysis at 30 min, 10 µg/mL came to 0%; the hemolysis at 30 min, 25 µg/mL was 2.53%; the hemolysis at 30 min, 50 µg/mL stood at 6.29%; the hemolysis at 30 min, 100 µg/mL is 8.5%. In the data set “Hemolysis assay”, the hemolysis at 30 min, 200 µg/mL turned out to be 9.74% and the hemolysis at 30 min, 300 µg/mL was determined as 12.2%.

With `CC1(C)C2CC[C@]1(C)C(=O)/C2=C/c1cc2ccccc2o1` [Compound 9, (1S,3E)-3-[(1-benzofuran-2-yl)methylidene]-1,7,7-trimethylbicyclo[2.2.1]heptan-2-one], in data set [2], the IC50 is 31.8 ± 0.4 µM and the “Selectivity index (SI) AGS” value was 7.0. Besides, in data set [3], the IC50 stood at 76.3 ± 0.2 µM and the “Selectivity index (SI) HT-29” value was found to be 3.0. In data set [4], the IC50 worked out at 97 ± 0.2 µM and the “Selectivity index (SI) PC-3” value was determined as 2.3. Besides, the IC50 in data set [1] came to 954.7 ± 2.7 µM. The “Effect on mitochondrial membrane potential” value in data set [5] was “loss of the mitochondrial membrane potential”. In “Hemolysis assay”, this compound came in with a hemolysis at 30 min, 10 µg/mL of 2.01%; a hemolysis at 30 min, 25 µg/mL of 3.31%; a hemolysis at 30 min, 50 µg/mL of 6.36%; a hemolysis at 30 min, 100 µg/mL of 8.05%. In the data set “Hemolysis assay”, this compound showed a hemolysis at 30 min, 200 µg/mL of 12.9% and a hemolysis at 30 min, 300 µg/mL of 13.4%.

`CC1(C)C2CC[C@@]1(C)C(=O)/C2=C/c1cc2ccccc2o1` [Compound 10, (1R,3E)-3-[(1-benzofuran-2-yl)methylidene]-1,7,7-trimethylbicyclo[2.2.1]heptan-2-one]: the IC50 in data set [2] was more than 100 µM. The IC50 in data set [3] is more than 100 µM. In data set [4], the IC50 is more than 100 µM. In addition, the IC50 in data set [1] is 1146 ± 3.7 µM. In the data set “Hemolysis assay”, this compound registered a hemolysis at 30 min, 10 µg/mL of 0%; a hemolysis at 30 min, 25 µg/mL of 0.38%; a hemolysis at 30 min, 50 µg/mL of 3.12%; a hemolysis at 30 min, 100 µg/mL of 5.84%. In “Hemolysis assay”, this compound yielded a hemolysis at 30 min, 200 µg/mL of 6.16% and a hemolysis at 30 min, 300 µg/mL of 8.05%.

On to `CC1(C)C2CC[C@]1(C)C(=O)/C2=C/c1ccsc1` [Compound 11, (1S,3E)-1,7,7-trimethyl-3-[(thiophen-3-yl)methylidene]bicyclo[2.2.1]heptan-2-one], for which the IC50 in data set [1] worked out at 1396 ± 3.8 µM. In the data set “Hemolysis assay”, this compound showed a hemolysis at 30 min, 10 µg/mL of 0%; a hemolysis at 30 min, 25 µg/mL of 0.77%; a hemolysis at 30 min, 50 µg/mL of 5.25%; a hemolysis at 30 min, 100 µg/mL of 7.2%. In “Hemolysis assay”, the hemolysis at 30 min, 200 µg/mL was determined as 11.2% and the hemolysis at 30 min, 300 µg/mL worked out at 13.2%.

As for `CC1(C)C2CC[C@@]1(C)C(=O)/C2=C/c1ccsc1` [Compound 12, (1R,3E)-1,7,7-trimethyl-3-[(thiophen-3-yl)methylidene]bicyclo[2.2.1]heptan-2-one], the IC50 in data set [1] is 1025 ± 3.5 µM. In “Hemolysis assay”, this compound yielded a hemolysis at 30 min, 10 µg/mL of 5.9%; a hemolysis at 30 min, 25 µg/mL of 6.81%; a hemolysis at 30 min, 50 µg/mL of 7.92%; a hemolysis at 30 min, 100 µg/mL of 9.41%. In the data set “Hemolysis assay”, this compound gave a hemolysis at 30 min, 200 µg/mL of 10.2% and a hemolysis at 30 min, 300 µg/mL of 12.5%. For the same compound, the “Hemolysis, result in words” value in the data set with human erythrocytes is given as “concentration dependent increase in hemolysis”.

For the compound `COc1cccc2c1C(=O)c1c(O)c3c(c(O)c1C2=O)C[C@@](O)(C(C)=O)C[C@@H]3O[C@H]1C[C@H](N)[C@H](O)[C@H](C)O1` [Daunorubicin, reference compound], in data set [2], the IC50 was determined as 13 ± 0.3 µM and the “Selectivity index (SI) AGS” value amounted to 27.1. Besides, in data set [3], the IC50 came to 15.1 ± 0.5 µM and the “Selectivity index (SI) HT-29” value stood at 23.3. Besides, in data set [4], the IC50 was 10.4 ± 0.4 µM and the “Selectivity index (SI) PC-3” value amounted to 33.9.

Take “Triton X-100 [Triton X-100 1%, reference compound]”: the “Hemolysis (%)” value in the data set with human erythrocytes (10 µg/mL), with human erythrocytes (25 µg/mL), with human erythrocytes (50 µg/mL), in the data set with human erythrocytes (100 µg/mL), in the data set with human erythrocytes (200 µg/mL) and with human erythrocytes (300 µg/mL) was 100% throughout.

These data come from PMC12705676 (Scientific Reports, 2025).
